Results: ChEMBL document CHEMBL3853298, “Total synthesis and in vitro bioevaluation of clavaminols A, C, H & deacetyl clavaminol H as potential chemotherapeutic and antibiofilm agents” (Eur J Med Chem, 2016)
pIC50: −log10 of the molar value.

Key:
[1] = Cytotoxicity against human SKOV3 cells assessed as cell growth inhibition by MTT assay; format: functional, cell-based; conditions: SK-OV-3
[2] = Cytotoxicity against human DU145 cells assessed as cell growth inhibition by MTT assay; format: functional, cell-based; conditions: DU-145
[3] = system: Staphylococcus aureus; experiment: Antibacterial activity against Staphylococcus aureus MTCC 96 after 24 hrs by well diffusion method; format: functional; conditions: MTCC 96, 24 h
Method in brief: (§1)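 Bacteria spread (0.1 mL suspension) on Mueller-Hinton agar; 6.0 mm wells loaded with compound over a 250 to 0.48 per-well dose range, methanol as negative control. Incubated 24 h at 37 °C. MIC taken as the lowest concentration still giving an inhibition zone. Duplicates, mean reported.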

[4] = system: Bacillus subtilis; experiment: Antibacterial activity against Bacillus subtilis MTCC 121 after 24 hrs by well diffusion method; format: functional; conditions: MTCC 121, 24 h; method in brief: as §1
[5] = system: Micrococcus luteus; experiment: Antibacterial activity against Micrococcus luteus MTCC 2470 after 24 hrs by well diffusion method; format: functional; conditions: MTCC 2470, 24 h; method in brief: as §1
[6] = system: Staphylococcus aureus; experiment: Antibacterial activity against Staphylococcus aureus MLS16 MTCC 2940 after 24 hrs by well diffusion method; format: functional; conditions: MLS16 MTCC 2940, 24 h; method in brief: as §1
[7] = system: Raoultella planticola; experiment: Antibacterial activity against Klebsiella planticola MTCC 530 after 24 hrs by well diffusion method; format: functional; conditions: MTCC 530, 24 h; method in brief: as §1
[8] = system: Escherichia coli; experiment: Antibacterial activity against Escherichia coli MTCC 739 after 24 hrs by well diffusion method; format: functional; conditions: MTCC 739, 24 h; method in brief: as §1
[9] = system: Pseudomonas aeruginosa; experiment: Antibacterial activity against Pseudomonas aeruginosa MTCC 2453 after 24 hrs by well diffusion method; format: functional; conditions: MTCC 2453, 24 h; method in brief: as §1
[10] = system: Candida albicans; experiment: Antifungal activity against Candida albicans MTCC 227 after 24 hrs by well diffusion method; format: functional; conditions: MTCC 227, 24 h
Method in brief: (§2)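 Candida/Issatchenkia lawns (0.1 mL suspension) on Mueller-Hinton agar; 6.0 mm bored wells receive compound across a 250 to 0.48 per-well dose range, methanol as negative control. Plates kept 24 h at 30 °C. MIC is the lowest concentration producing a visible inhibition zone. Duplicate runs, mean values.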

[11] = system: Candida albicans; experiment: Antifungal activity against Candida albicans MTCC 183 after 24 hrs by well diffusion method; format: functional; conditions: MTCC 183, 24 h; method in brief: as §2
[12] = system: Candida albicans; experiment: Antifungal activity against Candida albicans MTCC 854 after 24 hrs by well diffusion method; format: functional; conditions: MTCC 854, 24 h; method in brief: as §2
[13] = system: Candida albicans; experiment: Antifungal activity against Candida albicans MTCC 1637 after 24 hrs by well diffusion method; format: functional; conditions: MTCC 1637, 24 h; method in brief: as §2
[14] = system: Candida albicans; experiment: Antifungal activity against Candida albicans MTCC 3017 after 24 hrs by well diffusion method; format: functional; conditions: MTCC 3017, 24 h; method in brief: as §2
[15] = system: Candida albicans; experiment: Antifungal activity against Candida albicans MTCC 3018 after 24 hrs by well diffusion method; format: functional; conditions: MTCC 3018, 24 h; method in brief: as §2
[16] = system: Candida albicans; experiment: Antifungal activity against Candida albicans MTCC 3958 after 24 hrs by well diffusion method; format: functional; conditions: MTCC 3958, 24 h; method in brief: as §2
[17] = system: Candida albicans; experiment: Antifungal activity against Candida albicans MTCC 4748 after 24 hrs by well diffusion method; format: functional; conditions: MTCC 4748, 24 h; method in brief: as §2
[18] = system: Candida albicans; experiment: Antifungal activity against Candida albicans MTCC 7315 after 24 hrs by well diffusion method; format: functional; conditions: MTCC 7315, 24 h; method in brief: as §2
[19] = Antifungal activity against Candida parapsilosis MTCC 1744 after 24 hrs by well diffusion method; format: functional; method in brief: as §2
[20] = system: [Candida] aaseri; experiment: Antifungal activity against Candida aaseri MTCC 1962 after 24 hrs by well diffusion method; format: functional; conditions: Yamadazyma aaseri, MTCC 1962, 24 h; method in brief: as §2
[21] = Antifungal activity against Candida glabrata MTCC 3019 after 24 hrs by well diffusion method; format: functional; conditions: Nakaseomyces glabratus; method in brief: as §2
[22] = Antifungal activity against Candida krusei MTCC 3020 after 24 hrs by well diffusion method; format: functional; conditions: Pichia kudriavzevii; method in brief: as §2
[23] = system: Pichia sporocuriosa; experiment: Antifungal activity against Issatchenkia hanoiensis MTCC 4755 after 24 hrs by well diffusion method; format: functional; conditions: MTCC 4755, 24 h; method in brief: as §2
[24] = system: Staphylococcus aureus; experiment: Bactericidal activity against Staphylococcus aureus MTCC 96 after 24 hrs; format: functional; conditions: MTCC 96, 24 h
Method in brief: (§3)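 Broth macrodilution in Mueller Hinton broth, compound serially diluted from 150 down to 0. Overnight bacterial culture added to a final 1.5 × 10^8 CFU/mL (0.5 McFarland), 24 h at 37 °C. Suspension then subcultured onto Mueller Hinton agar for 24 h at 37 °C. MBC is the lowest concentration killing the strain. Duplicates.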

[25] = system: Bacillus subtilis; experiment: Bactericidal activity against Bacillus subtilis MTCC 121 after 24 hrs; format: functional; conditions: MTCC 121, 24 h; method in brief: as §3

CCCCCCCCC[C@H](O)[C@H](N)CO
31.2 µg/mL: MIC [18] | MIC [19]
15.6 µg/mL: MIC [7] | MIC [10] | MIC [11] | MIC [12] | MIC [14] | MIC [15] | MIC [17] | MIC [20] | MIC [21] | MIC [23]
3.9 µg/mL: MIC [4] | MIC [5] | MIC [6]
4.47: pIC50 [1] | pIC50 [2]
7.8 µg/mL: MIC [3] | MIC [8] | MIC [9] | MIC [13] | MIC [16] | MIC [22] | MBC [24] | MBC [25]
